Source: ChEMBL document CHEMBL1134147, “3-Arylpiperidines as potentiators of existing antibacterial agents” (Bioorg Med Chem Lett, 2001)
≈ marks a conversion by molar mass, not a printed value. Residues, ends and D or L forms follow the SMILES beside them. *: point of attachment. βNA = c1ccc2cc(N*)ccc2c1

system: Escherichia coli; experiment: Antibacterial activity against Escherichia coli strain ATCC 25922; assay type: functional; settings: not given

SMILES | MIC
N#Cc1ccc(CCC2CCCNC2)cc1 (configuration not stated) | > 128 µg/mL
Cl.F[C@H]1CCNC[C@@H]1Cc1cc(Br)ccc1Cl | 256 µg/mL
COc1ccccc1-c1ccc(CCC2CCCNC2)c(Cl)c1 (configuration not stated) | 64 µg/mL (≈ 194 µM)
c1ccc(CCC2CCCNC2)cc1 (configuration not stated) | > 128 µg/mL
Cl.OC1CCNC[C@@H]1Cc1cc(Br)ccc1Cl (some centres not stated) | > 256 µg/mL
Cl.Clc1ccc(Br)cc1/C=C/C1CCCNC1 (configuration not stated) | 64 µg/mL
Cc1ccc(C)c(CCC2CCCNC2)c1 (configuration not stated) | > 128 µg/mL
Cl.O[C@H]1CCNC[C@@H]1Cc1cc(Br)ccc1Cl | > 256 µg/mL
Clc1ccc(CCC2CCCNC2)cc1Cl (configuration not stated) | 128 µg/mL (≈ 496 µM)
Cl.O=C1CCNCC1Cc1cc(Br)ccc1Cl (configuration not stated) | > 256 µg/mL
FC(F)(F)c1cc(CCC2CCCNC2)cc(C(F)(F)F)c1 (configuration not stated) | 64 µg/mL (≈ 197 µM)
Clc1ccc(Cl)c(CCC2CCCNC2)c1 (configuration not stated) | 128 µg/mL (≈ 496 µM)
Cl.Clc1ccc(Br)cc1CCC1CCCNC1 (configuration not stated) | 128 µg/mL
Cl.F[C@@H]1CCNC[C@H]1CCc1cc(Br)ccc1Cl | 64 µg/mL
Cl.FC1=C(Cc2cc(Br)ccc2Cl)CNCC1 | 128 µg/mL
Clc1cccc(Cl)c1CCC1CCCNC1 (configuration not stated) | > 128 µg/mL
CCOc1ccc(CCC2CCCNC2)cc1 (configuration not stated) | > 128 µg/mL
N=C(N)NCCC[C@H](NC(=O)[C@@H](N)Cc1ccccc1)C(=O)Nc1ccc2ccccc2c1 [PABETAN] (H-Phe-Arg-βNA) | 256 µg/mL (≈ 573 µM)
Cl.Clc1ccc(Br)cc1CC1=CCCNC1 | 256 µg/mL

system: Staphylococcus aureus; experiment: Antibacterial activity against Staphylococcus aureus strain ATCC 29213; assay type: functional; settings: not given

SMILES | MIC
N#Cc1ccc(CCC2CCCNC2)cc1 (configuration not stated) | > 128 µg/mL
Cl.F[C@H]1CCNC[C@@H]1Cc1cc(Br)ccc1Cl | > 125 µg/mL
COc1ccccc1-c1ccc(CCC2CCCNC2)c(Cl)c1 (configuration not stated) | 32 µg/mL (≈ 97 µM)
c1ccc(CCC2CCCNC2)cc1 (configuration not stated) | > 128 µg/mL
Cl.OC1CCNC[C@@H]1Cc1cc(Br)ccc1Cl (some centres not stated) | > 128 µg/mL
Cl.Clc1ccc(Br)cc1/C=C/C1CCCNC1 (configuration not stated) | 32 µg/mL
Cc1ccc(C)c(CCC2CCCNC2)c1 (configuration not stated) | > 128 µg/mL
Cl.O[C@H]1CCNC[C@@H]1Cc1cc(Br)ccc1Cl | > 128 µg/mL
Clc1ccc(CCC2CCCNC2)cc1Cl (configuration not stated) | 128 µg/mL (≈ 496 µM)
Cl.O=C1CCNCC1Cc1cc(Br)ccc1Cl (configuration not stated) | > 128 µg/mL
FC(F)(F)c1cc(CCC2CCCNC2)cc(C(F)(F)F)c1 (configuration not stated) | 64 µg/mL (≈ 197 µM)
Clc1ccc(Cl)c(CCC2CCCNC2)c1 (configuration not stated) | 64 µg/mL (≈ 248 µM)
Cl.Clc1ccc(Br)cc1CCC1CCCNC1 (configuration not stated) | 64 µg/mL
Cl.F[C@@H]1CCNC[C@H]1CCc1cc(Br)ccc1Cl | 64 µg/mL
Cl.FC1=C(Cc2cc(Br)ccc2Cl)CNCC1 | > 128 µg/mL
Clc1cccc(Cl)c1CCC1CCCNC1 (configuration not stated) | > 128 µg/mL
CCOc1ccc(CCC2CCCNC2)cc1 (configuration not stated) | > 128 µg/mL
Cl.Clc1ccc(Br)cc1CC1=CCCNC1 | 128 µg/mL

system: Escherichia coli; experiment: Inhibitory activity against accumulation of [14C]-labeled Linezolid within wild-type Escherichia coli K12 cells; assay type: functional, cell-based; settings: K-12, K12
Procedure, shortened: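 E. coli K12 grown at 37 °C in LB + 0.2% glucose, rinsed twice, resuspended to OD530 8.0 in 50 mM KPO4 pH 7.0, 1 mM MgSO4, 0.2% glucose. Preincubated 10 min at 37 °C, inhibitor added for 30 min, then 14C-linezolid (30 µM final) 15 min. Cells spun through an oil cushion and scintillation counted. IC50 is half-maximal accumulation relative to 100 µM CCCP control.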

SMILES | IC50
N#Cc1ccc(CCC2CCCNC2)cc1 (configuration not stated) | > 900 µM
F[C@H]1CCNC[C@@H]1CCCc1cc(Br)ccc1Cl | 400 µM
Cl.F[C@H]1CCNC[C@@H]1Cc1cc(Br)ccc1Cl | > 900 µM
COc1ccccc1-c1ccc(CCC2CCCNC2)c(Cl)c1 (configuration not stated) | > 900 µM
c1ccc(CCC2CCCNC2)cc1 (configuration not stated) | > 900 µM
Cl.OC1CCNC[C@@H]1Cc1cc(Br)ccc1Cl (some centres not stated) | > 900 µM
Cl.Clc1ccc(Br)cc1/C=C/C1CCCNC1 (configuration not stated) | 140 µM
Cc1ccc(C)c(CCC2CCCNC2)c1 (configuration not stated) | > 900 µM
Cl.O[C@H]1CCNC[C@@H]1Cc1cc(Br)ccc1Cl | > 900 µM
Clc1ccc(CCC2CCCNC2)cc1Cl (configuration not stated) | 200 µM
Cl.O=C1CCNCC1Cc1cc(Br)ccc1Cl (configuration not stated) | > 900 µM
FC(F)(F)c1cc(CCC2CCCNC2)cc(C(F)(F)F)c1 (configuration not stated) | 300 µM
Clc1ccc(Cl)c(CCC2CCCNC2)c1 (configuration not stated) | 195 µM
Cl.Clc1ccc(Br)cc1CCC1CCCNC1 (configuration not stated) | 185 µM
Cl.F[C@@H]1CCNC[C@H]1CCc1cc(Br)ccc1Cl | 90 µM
Cl.FC1=C(Cc2cc(Br)ccc2Cl)CNCC1 | 480 µM
Clc1cccc(Cl)c1CCC1CCCNC1 (configuration not stated) | 290 µM
CCOc1ccc(CCC2CCCNC2)cc1 (configuration not stated) | > 900 µM
N=C(N)NCCC[C@H](NC(=O)[C@@H](N)Cc1ccccc1)C(=O)Nc1ccc2ccccc2c1 [PABETAN] (H-Phe-Arg-βNA) | 730 µM
Cl.Clc1ccc(Br)cc1CC1=CCCNC1 | 600 µM
